What was measured:
Aromatase [1] = target: T1, Aromatase (Homo sapiens, UniProt P11511); experiment: Competitive inhibition of binding to human placental aromatase Cytochrome P450 19A1
T1 sequence (P11511 whole entry): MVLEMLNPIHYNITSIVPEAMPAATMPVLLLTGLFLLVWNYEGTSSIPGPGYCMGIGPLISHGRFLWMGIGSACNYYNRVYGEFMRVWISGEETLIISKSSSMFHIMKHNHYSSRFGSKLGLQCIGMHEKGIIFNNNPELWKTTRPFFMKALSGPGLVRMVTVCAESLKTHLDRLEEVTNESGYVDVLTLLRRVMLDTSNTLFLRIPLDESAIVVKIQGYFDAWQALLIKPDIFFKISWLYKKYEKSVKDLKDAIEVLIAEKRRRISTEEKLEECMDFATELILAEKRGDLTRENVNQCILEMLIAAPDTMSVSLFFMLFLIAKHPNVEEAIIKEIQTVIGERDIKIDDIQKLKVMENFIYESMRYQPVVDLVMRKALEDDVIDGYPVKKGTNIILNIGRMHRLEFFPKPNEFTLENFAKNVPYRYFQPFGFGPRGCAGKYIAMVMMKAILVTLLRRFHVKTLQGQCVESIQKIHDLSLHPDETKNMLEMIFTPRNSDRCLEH

Aromatase [2] = target: T1, Aromatase; experiment: Ratio of Ki to Km for human placental cytochrome P450 19A1
Outline: (§1)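 Human placental microsomes (stored at -70 °C) in incubation buffer containing 4% by weight propylene glycol. Aromatase assays ran 1–5 min with five androstenedione concentrations (0.05–1.0 μM) and varied inhibitor concentrations. Ki is the average of two determinations at each of two inhibitor concentrations, with average deviation. Androstenedione Km was determined in each experiment, and the Ki/Km ratio was calculated.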

Aromatase [3] = target: T1, Aromatase; experiment: Inactivation rate (Ki) for human placental aromatase Cytochrome P450 19A1
[4] = Limiting t1/2 is the half life of aromatase inactivation in the presence of saturating concentrations of inhibitor
Outline: (§2)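 Human placental microsomes (stored -70 °C; protein 8.9–16.4 mg/mL, specific activity 34–101 pmol min⁻¹ (mg protein)⁻¹) preincubated with NADPH and four inhibitor concentrations for various times, in buffer with 4% propylene glycol. Tritiated androstenedione then added and remaining aromatase activity assayed 5 min. Duplicates averaged. Activity corrected against inhibitor-free controls. Apparent Ki and kinact from double-reciprocal plot of kapp vs inhibitor concentration. Limiting t1/2 = ln2/kinact.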

Aromatase [5] = target: T1, Aromatase; experiment: Competitive inhibition of binding to human placental Cytochrome P450 19A1; outline: as §1
Aromatase [6] = target: T1, Aromatase; experiment: Inactivation rate (Ki) of human placental Cytochrome P450 19A1
Outline: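 Inhibitor at four concentrations, in duplicate, was preincubated for various times with human placental microsomes and NADPH in buffer with 4% propylene glycol. Tritiated androstenedione was then added and residual aromatase activity assayed over 5 min. Loss was corrected against inhibitor-free controls, and first-order slopes gave k_app. Apparent Ki and k_inact came from a reciprocal k_app vs reciprocal concentration plot, with limiting t1/2 = ln2/k_inact.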

Aromatase [7] = target: T1, Aromatase; experiment: Inactivation rate (Ki) for human placental Cytochrome P450 19A1; outline: as §2

Compound	Ki (Aromatase [1]) [µM]	Ratio (Aromatase [2])	Limiting t1/2 [4] [min]	other results
COC(=O)C1(C)CCC2C(CCC3=CC(=O)C=CC32C)C1C (stereo not drawn)	103	2600	–	–
CCC(=O)C1(C)CCC2C(CCC3=CC(=O)C=CC32C)C1 (stereo not drawn)	97	1833	–	–
C[C@]12C=CC(=O)C=C1CC[C@@H]1[C@@H]2CC[C@]2(C)C(=O)OC[C@@H]12	0.41	–	6.2	Ki (Aromatase [3]): 0.39 µM
CC(=O)OCC1(C)CCC2C(CCC3=CC(=O)C=CC32C)C1 (stereo not drawn)	13	273	–	–
CC1C2CCC3=CC(=O)C=CC3(C)C2CCC1(C)C(=O)O (stereo not drawn)	–	23234	–	Ki (Aromatase [5]): 1200 µM
CC1(C=O)CCC2C(CCC3=CC(=O)C=CC32C)C1 (stereo not drawn)	–	–	–	Ki (Aromatase [6]): 3.98 µM
CC12CCCC1C1CCC3=CC(=O)C=CC3(C)C1CC2 (stereo not drawn)	0.69	8.8	15.2	Ki (Aromatase [7]): 1.1 µM
CC1(CO)CCC2C(CCC3=CC(=O)C=CC32C)C1 (stereo not drawn)	–	–	–	Ki (Aromatase [6]): 8.56 µM
COC(=O)C1(C)CCC2C(CCC3=CC(=O)C=CC32C)C1 (stereo not drawn)	–	1898	–	Ki (Aromatase [5]): 130 µM
CC(=O)C1(C)CCC2C(CCC3=CC(=O)C=CC32C)C1 (stereo not drawn)	45	670	–	–
C[C@]12CCC(=O)C[C@@H]1CC[C@@H]1[C@@H]2CC[C@]2(C)[C@@H](O)CC[C@@H]12 [STANOLONE]	–	10.6	12.9	Ki (Aromatase [7]): 1.55 µM; Ki (Aromatase [5]): 0.22 µM
CC1(C(=O)O)CCC2C(CCC3=CC(=O)C=CC32C)C1 (stereo not drawn)	893	18651	–	–
C[C@]12C=CC(=O)C=C1CC[C@@H]1[C@@H]2CC[C@]2(C)C(=O)CC[C@@H]12 [ANDROSTENEDONE]	–	–	12.6	–

Source: ChEMBL document CHEMBL1124424, “Effects of steroid D-ring modification on suicide inactivation and competitive inhibition of aromatase by analogues of androsta-1,4-diene-3,17-dione” (J Med Chem, 1989)
